Measured values published in ChEMBL document CHEMBL2311348, “The extremo-α-carbonic anhydrase (CA) from Sulfurihydrogenibium azorense, the fastest CA known, is highly activated by amino acids and amines” (Bioorg Med Chem Lett, 2013).

Key:
[1] = system: Sulfurihydrogenibium azorense; assay: Activation of Sulfurihydrogenibium azorense recombinant alpha carbonic anhydrase by stopped flow CO2 hydrase method
Summary of the method: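 Full-length recombinant enzyme in a stopped-flow CO2 hydration assay at 25 °C: 0.2 mM phenol red read at its absorbance maximum, 10 mM Hepes pH 7.5, 0.1 M NaClO4, 10 s traces, CO2 1.7–17 mM. Activators were diluted from 10 mM water stocks down to 0.001 µM and preincubated with enzyme for 15 min at room temperature. Uncatalyzed rates were subtracted. kcat was measured at 10 µM activator. KA came from a steady-state equation, mean of ≥3 determinations.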

[2] = system: Sulfurihydrogenibium yellowstonense; assay: Activation of Sulfurihydrogenibium yellowstonense recombinant CA by stopped flow CO2 hydrase method

Compound	KA [1] [µM]	KA [2] [µM]
NCCc1ccccn1	0.34	0.33
NCCN1CCNCC1	0.076	0.09
N[C@H](Cc1c[nH]cn1)C(=O)O	0.09	0.012
NCCc1c[nH]c2ccc(O)cc12	0.007	0.021
Nc1ccc(C[C@H](N)C(=O)O)cc1	0.09	0.97
N[C@H](Cc1c[nH]c2ccccc12)C(=O)O	0.003	0.002
N[C@@H](Cc1c[nH]c2ccccc12)C(=O)O	0.023	0.007
N[C@@H](Cc1c[nH]cn1)C(=O)O	0.071	0.11
NCCc1ccc(O)c(O)c1	0.011	0.037
NCCN1CCOCC1	1.15	0.1
N[C@@H](Cc1ccc(O)cc1)C(=O)O	0.052	0.001
CNC[C@@H](O)c1ccc(O)c(O)c1	0.074	0.68
N[C@H](Cc1ccc(O)cc1)C(=O)O	0.11	0.83
NCCc1c[nH]cn1	0.1	0.08
NCc1ccccn1	0.081	0.1
N[C@@H](Cc1ccc(O)c(O)c1)C(=O)O	0.004	0.09
N[C@H](Cc1ccc(O)c(O)c1)C(=O)O	0.89	0.43
